A selection: hits, their analogues and other compounds. The true share with any hit is near 2.5%.
NadD block – blocks S. aureus nicotinate mononucleotide adenylyltransferase; inhibition, % at 20 µM; actives 0.78% (n = 360,000); purified NadD enzyme, colorimetric absorbance read-out; in the data active means inhibition above about 26%
Beta2AR agonist – human beta-2 adrenergic receptor agonism by FAP | actives 0.43% (n = 340,000) | Am2.2-beta2AR cells, FAP receptor internalization, flow cytometry | response, % (concentration not given with the values) | AID 504454;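 active means response above a set limit, near 3 SD of response in nonfluorescent compounds, cut at about 42% in these data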
SENP1 inh – inhibitors of human SENP1 SUMO protease catalytic domain. Q9P0U3. actives 0.21% (n = 360,000). recombinant SENP1 catalytic domain, CyPet-SUMO1-YPet FRET cleavage. inhibition, % at 10 µM;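 active means inhibition at least 30% at 10 µM, raw YFP signal under a set limit, fluorescence ratio 0.5 to 1.5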
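System: Recombinant human SENP1 catalytic domain, His6-tagged | Incubation: Enzyme reaction for 50 min at room temperature, dark | Medium: Tris pH 8 with BME, BSA, NP40 and catalase | Also added: 25 nM SUMO1 FRET substrate | Compound: 10 µM single point, 0.5% DMSO | Measured by: FRET fluorescence in CFP and YFP emission channels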
GRK2 aptamer HTS – blocks RNA aptamer binding to human GRK2. bead flow cytometry, FAM-aptamer displacement from GRK2. inhibition of aptamer binding, % at 10 µM. actives 0.59% (n = 330,000). AID 488847;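 active means inhibition of aptamer binding above 40%, roughly 3 SD of noise, on plates passing a quality check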;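 further: median bead fluorescence of bound FAM aptamer so fluorescent compounds give negative values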
ABHD5 PLIN5 PPI – ABHD5-PLIN5 protein interaction inhibition | Q00G26+Q8WTS1 | Split G. princeps luciferase complementation, luminescence, 4 h | inhibition, % at 4 µM | actives 0.78% (n = 360,000) | AID 602281;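 active means inhibition above the mean inhibition across every tested compound plus 3 SD, cut at about 22% in these data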
Target sequence (Q00G26 whole entry, looked up): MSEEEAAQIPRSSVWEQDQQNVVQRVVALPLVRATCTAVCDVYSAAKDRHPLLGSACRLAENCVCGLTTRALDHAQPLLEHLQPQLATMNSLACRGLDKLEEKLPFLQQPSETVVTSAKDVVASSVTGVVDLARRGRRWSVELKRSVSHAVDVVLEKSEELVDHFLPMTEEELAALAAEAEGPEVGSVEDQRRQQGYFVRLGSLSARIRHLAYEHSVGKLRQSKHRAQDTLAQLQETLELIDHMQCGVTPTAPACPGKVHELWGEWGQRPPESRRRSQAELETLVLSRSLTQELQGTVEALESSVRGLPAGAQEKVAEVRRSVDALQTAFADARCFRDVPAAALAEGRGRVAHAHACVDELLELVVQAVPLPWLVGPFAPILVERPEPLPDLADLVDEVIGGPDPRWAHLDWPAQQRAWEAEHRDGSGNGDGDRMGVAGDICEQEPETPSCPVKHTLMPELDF
Target sequence (Q8WTS1 whole entry, looked up): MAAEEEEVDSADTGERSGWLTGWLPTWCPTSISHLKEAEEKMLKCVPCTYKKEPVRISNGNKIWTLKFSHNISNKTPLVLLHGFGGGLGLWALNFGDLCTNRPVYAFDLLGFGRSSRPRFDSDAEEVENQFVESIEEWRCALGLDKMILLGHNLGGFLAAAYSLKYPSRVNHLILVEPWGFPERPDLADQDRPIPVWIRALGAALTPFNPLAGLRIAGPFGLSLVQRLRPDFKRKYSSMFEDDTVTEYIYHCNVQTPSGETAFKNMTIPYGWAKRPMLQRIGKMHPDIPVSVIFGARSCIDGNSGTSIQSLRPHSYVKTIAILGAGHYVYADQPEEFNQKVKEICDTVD
NadD inh conf – confirmation of Staphylococcus aureus NadD inhibitors | purified S. aureus NadD, colorimetric enzyme assay | inhibition, % at 20 µM | shares compounds with NadD block | actives 13% (n = 2,000); in the data active means inhibition mostly above about 42%, no sharp cut-off; inactive means mostly below about 42%
Large screens that a line does not name were inactive (follow-up assays come after a bar, where shown).

Cc1cc(NC(=O)CSc2nnc(C)n2C)no1	none
CC1(C)CC[C@]2(C(=O)O)CC[C@]3(C)C(=CC[C@@H]4[C@@]5(C)CC[C@H](O)C(C)(C)[C@@H]5CC[C@]43C)[C@@H]2C1	NadD block 30 | NadD inh conf inactive
CC(=O)CC1c2cc(F)ccc2C=C(c2ccsc2)N1c1ccc(C#Cc2cncn2C)cc1 (stereo not drawn)	NadD block 41.6 (no result: Beta2AR agonist, GRK2 aptamer HTS) | NadD inh conf inactive
CC(C)C[C@H]1CN([C@@H](Cc2ccc(O)cc2)CN2CCC[C@H]2CN2C(=O)C(=O)NC[C@@H]2Cc2ccccc2)C(=O)C(=O)N1CC1CCCCCC1	NadD block 30.3 (no result: Beta2AR agonist, GRK2 aptamer HTS) | NadD inh conf inactive
CCCCCCc1cc2cc(/C(N)=N/NC(=O)c3ccncc3)c(=O)oc2cc1O	NadD block 61 | NadD inh conf inactive
Cc1cc(C)c2oc(=O)cc(CN3CCC(C)CC3)c2c1	none
COc1ccc(CC(=O)NCC(C)(C)N2CCOCC2)cc1	none
Cc1cc2nc(-c3ccc(SCC(=O)Nc4ccc(S(=O)(=O)N5CCCC5)cc4)nc3)[nH]c2cc1C	NadD block 40 | NadD inh conf inactive
CCNc1ccc(Br)cc(C(=O)/C=C/c2ccc(Cl)cc2)c1=O	NadD block 44, ABHD5 PLIN5 PPI 27 | NadD inh conf inactive
COc1ccc(-c2csc(NC(=O)c3ccccc3NS(=O)(=O)c3ccc(C)cc3)n2)cc1	NadD block 42 | NadD inh conf 51
COc1ccc(-c2nn(-c3ccccc3)cc2/C=N/NC(=O)c2cccc(S(=O)(=O)Nc3ccccc3OC)c2)cc1	NadD block 45 | NadD inh conf inactive
Cc1cccn2c(=O)c3cc(C(N)=S)c(=N)n(CCCN4CCOCC4)c3nc12	NadD block 36.0 | NadD inh conf inactive
CSc1ccc(/C=C(\C#N)C(=O)NC2CCCCC2)cc1	none
COc1ccc(C(=O)/C=C/Nc2ccc(S(=O)(=O)Nc3cc(OC)nc(OC)n3)cc2)c(OC)c1	NadD block 32 | NadD inh conf inactive
O=C(c1nn2c(C(F)(F)F)cc(-c3ccco3)nc2c1Br)N1CCCc2ccccc21	NadD block 31 | NadD inh conf inactive
O=C(Nc1ccc(N2CCCC2)cc1)c1ccc2ccccc2c1	NadD block 34 | NadD inh conf inactive
CCCCCCCCOC(=O)c1c(CSC(=N)N)n(C)c2cc(Br)c(OC(C)=O)cc12	NadD block 42 (no result: GRK2 aptamer HTS) | NadD inh conf inactive
Cc1cccn2c(=O)c(/C=C(\C#N)S(=O)(=O)c3ccccc3)c(N3CCN(c4ccccc4)CC3)nc12	NadD block 43.4 | NadD inh conf inactive
O=C(Nc1ccc(N2CCCC2)cc1)c1ccc([N+](=O)[O-])cc1Cl	NadD block 36 | NadD inh conf inactive
O=C1NC(=O)/C(=C/c2cccc([N+](=O)[O-])c2)N1	none
Cc1cc2cc(CNC(=O)c3cccs3)ccc2n1C	none
Cc1nc(N)nc(N)c1-c1ccc([N+](=O)[O-])cc1	none (no result: GRK2 aptamer HTS)
CC(OC(=O)c1cccnc1Cl)C(=O)Nc1ccc2c(c1)OCO2 (stereo not drawn)	none
Cc1c(N/C=C/C(=O)C(F)(F)F)c(=O)n(-c2ccccc2)n1C	none
CC(=O)C1=C(C)NC(SCC(=O)c2ccc(Cl)c(Cl)c2)=C(C#N)C1c1ccco1 (stereo not drawn)	none
COc1ccc(Oc2ccc(N/C=C/C(=O)C(C)(C)C)cc2)cc1	none
COc1cc(/C=C(\C#N)c2nc3ccccc3[nH]2)ccc1Oc1ccc([N+](=O)[O-])cn1	NadD block 33 | NadD inh conf inactive
O=C(/C=C/c1cccc([N+](=O)[O-])c1)NC(=S)Nc1cccc(NC(=O)c2ccccc2Cl)c1	NadD block 29 | NadD inh conf inactive
NC(=S)N=Nc1c(O)n(Cc2ccccc2)c2ccccc12	none
CCOC(=O)c1c2ccc(OCC(=O)N/N=C/c3ccc(C)cc3)cc2n2ccccc12	NadD block 37.3 | NadD inh conf inactive
Cc1ccc(S(=O)(=O)N2[C@@H](c3ccc(F)cc3)C(C(=O)O)=C[C@H]2CC2CCCC2)cc1	none
O=C(NN1C(=O)/C(=C/c2ccc(O)cc2)SC1=S)c1ccccc1O	none
CCCC(C)NC(=O)c1c2c(nc3ccccc13)CCC2 (stereo not drawn)	none
O=C(O)CSc1cc(C(=O)c2ccccc2O)cn2c(=O)c3c(-c4ccccc4)csc3nc12	NadD block 38 | NadD inh conf 57
COc1cc2c(cc1NC(=O)CN1CCN(S(=O)(=O)c3ccc(C)cc3)CC1)oc1ccccc12	NadD block 33 | NadD inh conf inactive
N#CC1=C2N=C(N)c3c(sc4c3CCCCC4)N2C2=C(C(=O)CCC2)C1c1ccccc1 (stereo not drawn)	none
CC1Cc2ccccc2N1Cc1nc2scc(-c3cccs3)c2c(=O)[nH]1 (stereo not drawn)	NadD block 46 | NadD inh conf inactive
C=CCn1c(O)c(N=NC(=S)Nc2ccccc2F)c2ccccc21	none
COc1ccc(C(=O)c2ccc(Br)cc2)cc1	none
CCN1C(=O)[C@H]2[C@@H](c3ccc(C)cc3)N3C(=O)N(c4ccccc4)C(=O)[C@@]3(CC)[C@H]2C1=O	none
CC1CCN(C(=O)/C(=C/c2ccccc2Cl)c2ccccc2)CC1	none
CCSC1=N/C(=C\c2ccc3c(c2)OCO3)C(=O)S1	none
C[C@@H]1COC(=O)[C@@H](CC(=O)OC(C)(C)C)C/C=C\C[C@@H](CC(=O)NCCO)C(=O)N1	none
Cc1cc(C(=O)N/N=C/c2cc(Br)ccc2OC(=O)c2ccccc2Cl)n[nH]1	NadD block 35 | NadD inh conf inactive
COc1cc(OC)cc(-c2c(Sc3ccccc3)c3cc(-c4cnc(OC)nc4)ccc3n2C)c1	none (no result: Beta2AR agonist, GRK2 aptamer HTS)
N#C/C(=C\c1c[nH]c2ccccc12)C(=O)Nc1ncc(Cc2ccc(Cl)cc2Cl)s1	NadD block 38.1 | NadD inh conf inactive
O=C(NCCC(=O)N1CCc2ccccc21)c1ccco1	none
COc1cc(C2C(C#N)=C(N)N(Nc3ccccc3)C3=C2C(=O)CC(C)(C)C3)ccc1OCc1cccc(F)c1 (stereo not drawn)	NadD block 31 | NadD inh conf inactive
